Screening data: PubChem BioAssay, The Scripps Research Institute Molecular Screening Center
pPAFAH inh = pPAFAH enzyme inhibitors, primary screen, biochemical, fluorescence polarization, human | inhibition, % at 3.39 µM | recombinant pPAFAH, FP-rhodamine probe fluorescence polarization | 1.5% of 330,000 active | AID 463082, 2010;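 active = inhibition above the mean inhibition across the screen plus 3 SD, cut at about 25% in these data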;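 note: inhibitors block binding of the rhodamine activity-based probe so polarization drops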
PAFAH1B2 inh = PAFAH1B2 enzyme inhibitors, primary screen, biochemical, fluorescence polarization, human | recombinant PAFAH1B2, FP-rhodamine activity probe | inhibition, % at 3.39 µM | 1.2% of 340,000 active;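 active = inhibition above the mean of all tested compounds plus 3 SD, cut at about 24% in these data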
Target sequence (P68402 whole entry, looked up): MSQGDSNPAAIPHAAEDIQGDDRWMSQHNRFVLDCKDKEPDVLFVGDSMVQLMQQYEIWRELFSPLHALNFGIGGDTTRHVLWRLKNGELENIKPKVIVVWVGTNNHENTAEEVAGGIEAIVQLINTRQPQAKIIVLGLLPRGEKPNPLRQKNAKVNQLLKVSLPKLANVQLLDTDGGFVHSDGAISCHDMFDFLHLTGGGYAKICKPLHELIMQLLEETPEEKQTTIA
PAFAH2 FP inh = PAFAH2 enzyme inhibitors, primary screen, biochemical, fluorescence polarization, human; Platelet-activating factor acetylhydrolase 2, cytoplasmic (Homo sapiens), Q99487; recombinant PAFAH2, FP-rhodamine activity probe; inhibition, % at 3.39 µM; 0.99% of 340,000 active;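 active = inhibition above the mean over all tested compounds plus 3 SD, cut at about 30% in these data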;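 note: inhibitors block probe labeling of enzyme so polarization drops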
RBBP9 inh = human RBBP9 inhibitors, primary screen, biochemical, fluorescence polarization, FP-Rh probe, HTS; Serine hydrolase RBBP9 (Homo sapiens), O75884; recombinant RBBP9; inhibition, % at 7.94 µM; 0.2% of 220,000 active; AID 1515, 2009;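 active = inhibition above the campaign mean of all tested compounds plus 3 SD, cut at about 14% in these data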
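System: RBBP9 protein | Quantity: 2.5 µM RBBP9 dispensing solution, before mixing | Reagent: FP-Rh probe, 375 nM dispensing solution | Timing: Enzyme-compound preincubation 30 min, then probe labeling 45 min, 25 °C | Measured by: Fluorescence polarization | Read-out: % inhibition | Replication: One well per compound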
PAFAH1B3 FP inh = PAFAH1B3 enzyme inhibitors, primary screen, biochemical, fluorescence polarization, human; Platelet-activating factor acetylhydrolase IB subunit alpha1 (Homo sapiens), Q15102; recombinant PAFAH1B3, FP-rhodamine probe; inhibition, % at 3.39 µM; 0.28% of 340,000 active; AID 492972, 2010;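 active = inhibition above the screen-wide average of all tested compounds plus 3 SD, cut at about 25% in these data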
Target sequence (Q15102 whole entry, looked up): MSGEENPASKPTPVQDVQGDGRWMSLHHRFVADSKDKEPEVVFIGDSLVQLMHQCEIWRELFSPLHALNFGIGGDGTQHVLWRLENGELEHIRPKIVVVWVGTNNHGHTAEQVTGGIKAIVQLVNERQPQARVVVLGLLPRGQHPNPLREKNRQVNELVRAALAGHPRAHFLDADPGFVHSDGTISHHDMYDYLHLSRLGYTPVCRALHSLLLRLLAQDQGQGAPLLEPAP
pPAFAH FP conf = pPAFAH (PLA2G7) enzyme inhibitors, confirmation, biochemical, fluorescence polarization, human. 72% of 2,300 active. shares compounds with pPAFAH inh. recombinant pPAFAH, FP-Rh probe fluorescence polarization. AID 463230, 2010. inhibition, % at 3.39 µM;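 active = mean inhibition of the triplicate above the hit cutoff set for the earlier primary screen, cut at about 25% in these data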
Each line names hits and unclear results; the compound was inactive in the other large screens (follow-up assays come after a bar, where shown). Sampled rows, rich in hits. Any-hit rate of the full collection: about 2.7%.

O=[N+]([O-])c1cc(/C=N/Nc2nc3ccccc3[nH]2)c(O)cc1O	pPAFAH inh 40 (no result: PAFAH1B2 inh, PAFAH2 FP inh, PAFAH1B3 FP inh) | pPAFAH FP conf 34
O=c1nc2s/c(=C\c3ccco3)c(=O)n2nc1Cc1ccc(F)cc1	pPAFAH inh 40 | pPAFAH FP conf inactive
Cc1c(Br)c(=O)oc2c(Br)c(O)c(O)cc12	pPAFAH inh 62.6, PAFAH1B2 inh 51.3, PAFAH2 FP inh 83.0, PAFAH1B3 FP inh 46.5 | pPAFAH FP conf 81.5
O=C1/C(=C/c2ccco2)SC(=S)N1C1CCS(=O)(=O)C1 (stereo not given)	pPAFAH inh 57 | pPAFAH FP conf inactive
Cc1ccc(C)c(NS(=O)(=O)c2ccc(OCC(=O)NCc3ccco3)cc2)c1	pPAFAH inh 39 | pPAFAH FP conf inactive
O=C(CSc1ccccc1)N1CCN(C(=O)c2ccco2)CC1	none
O=c1cc(-c2ccc(O)cc2)oc2c(-c3c(O)cc(O)c4c(=O)cc(-c5ccc(O)cc5)oc34)c(O)cc(O)c12	pPAFAH inh 63, PAFAH1B2 inh 40, PAFAH2 FP inh 57, PAFAH1B3 FP inh 56 (no result: RBBP9 inh) | pPAFAH FP conf 68
CC1CC1C(=O)OCC(=O)Nc1ccc(N=Nc2ccccc2)cc1 (stereo not given)	pPAFAH inh 69, PAFAH2 FP inh 85 | pPAFAH FP conf 65
O=C(Oc1ccnc2cc(Cl)ccc12)N1CCOCC1	pPAFAH inh 40 | pPAFAH FP conf 37
CCOc1ccc2oc(C(=O)NNC(=O)c3ccccc3O)c(C)c2c1	none (no result: RBBP9 inh)
O=C(O)c1ccc(Nc2nc3ccccc3nc2NS(=O)(=O)c2ccc(F)cc2)cc1	none (no result: RBBP9 inh)
CC(=O)N1CCOc2ccc(S(=O)(=O)Nc3cccc(C)c3)cc21	none (no result: RBBP9 inh)
c1ccc(Nc2nc3ccccc3[nH]2)nc1	pPAFAH inh 36 | pPAFAH FP conf inactive
CC(C)(C)OC(=O)N1CCCC(C(=O)Nc2ccc(C(=O)NC3CC3)cc2)C1 (stereo not given)	none (no result: pPAFAH inh, RBBP9 inh)
COc1cnc(-c2ccccn2)nc1Oc1ccccc1Cl	none
CN(C(=O)COC(=O)c1c2c(nc3ccccc13)/C(=C/c1cccc([N+](=O)[O-])c1)CCC2)C1CCS(=O)(=O)C1 (stereo not given)	none
CCN(CC)C1Oc2cc3c(cc2C(c2cc(OC)c(OC)c(OC)c2)C1C)OCO3 (stereo not given)	none (no result: pPAFAH inh, RBBP9 inh)
CC(=O)NC(c1cccs1)c1cc([N+](=O)[O-])c2cccnc2c1O (stereo not given)	pPAFAH inh 49 | pPAFAH FP conf 46
N#Cc1sc2nc(-c3ccccc3)cc(-c3ccco3)c2c1N	pPAFAH inh 43, PAFAH1B3 FP inh 34 | pPAFAH FP conf inactive
CCNc1ccc(Br)cc(C(=O)/C=C/c2ccc(Cl)cc2Cl)c1=O	pPAFAH inh 66.3, PAFAH2 FP inh 33.0 | pPAFAH FP conf 34.1
CN(C)c1ccc(CNc2ccccn2)cc1	none (no result: RBBP9 inh)
CCOc1ccccc1N/C(=N/c1nc(C)cc(C)n1)NC(=O)Nc1ccc(Cl)c(Cl)c1	none (no result: PAFAH1B2 inh, PAFAH2 FP inh, PAFAH1B3 FP inh)
Cc1cc(C)n(-c2ccc(C(=O)OCC(=O)c3ccc(Br)s3)cc2)n1	pPAFAH inh 36, PAFAH2 FP inh 50 | pPAFAH FP conf 27
c1ccc2c(-c3ccc(OCCN4CCCCC4)cc3)c(-c3ccsc3)sc2c1	none (no result: RBBP9 inh)
Cc1c(C(=O)NNC(=O)c2ccccc2O)oc2ccc(Br)cc12	pPAFAH inh 57.9 (no result: RBBP9 inh) | pPAFAH FP conf 69.8
CCOC(=O)C1(C)C=C(Nc2ccc(O)cc2)C(=O)N1c1ccc(O)cc1 (stereo not given)	pPAFAH inh 70 | pPAFAH FP conf inactive
Cc1oc(-c2ccc(Cl)cc2)cc1-c1nn2c(-c3ccoc3C)nnc2s1	pPAFAH inh 53 | pPAFAH FP conf 43
COc1cc(/C=C2/C(=O)NN(c3ccc(Cl)c(Cl)c3)C2=O)cc([N+](=O)[O-])c1O	pPAFAH inh 52.4, PAFAH1B2 inh 31.3, PAFAH2 FP inh 36.1 (no result: RBBP9 inh) | pPAFAH FP conf 32.8
O=C(/C=C1\NC2(CCCC2)Cc2ccccc21)C(=O)N/N=C/c1ccc(O)c(O)c1	pPAFAH inh 48, PAFAH2 FP inh 34 | pPAFAH FP conf 87
COc1ccc(Br)cc1/C=c1\sc2nc(-c3ccco3)nn2c1=O	pPAFAH inh 44 (no result: RBBP9 inh) | pPAFAH FP conf inactive
CCOC(=O)C1CCCN(C(=O)c2cc(-c3ccco3)nc3ccccc23)C1 (stereo not given)	pPAFAH inh 48.5 (no result: RBBP9 inh) | pPAFAH FP conf 40.0
COc1ccc(Cn2c(-c3ccc(Br)cc3)c[n+]3ccccc23)cc1	none
